PHOSPHO1 block: PHOSPHO1 (human) inhibition; recombinant PHOSPHO1, absorbance phosphatase assay; 290,000 compounds, 1.1% hits; inhibition, % at 13.3 µM; in the data active = inhibition above about 60%
PKD1 inh: inhibitors of human PKD1 kinase; AID 797; PKD1 kinase fluorescence polarization assay; inhibition, % (concentration not given with the values); Q15139; 200,000 compounds, 0.056% hits; in the data active = inhibition above about 50%
HSV replic up: HSV replication enhancement. HSV replication augmentation in cells, fold increase. maximum fold increase. 220,000 compounds, 0.005% hits; in the data active = maximum fold increase above about 1.5; inconclusive = no clear call, values can overlap the other calls; tested in PC3 cells
NCF1 inh: inhibitors of human p47phox binding; P14598; p47phox/p22phox peptide binding, fluorescence polarization, 2 h; inhibition, % at 24.7 µM; 220,000 compounds, 0.53% hits; AID 1274;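 active = inhibition above about 30%, limit read from the data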;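 note: 0% = p47phox with labelled peptide and 100% = labelled peptide alone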
ABCG2 block: human ABCG2 inhibition, ABCB1 as counter-screen; Q9UNQ0; IgMXP3 cells, JC-1 efflux, flow cytometry; inhibition, % at 6.6 µM; 190,000 compounds, 0.1% hits; AID 1325;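 active = inhibition above 80%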;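 note: 0% = DMSO and 100% = nicardipine control wells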
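Incubation: cells with compound and JC-1, 10 min at 25 °C, rotating, no wash / Test system: IgMXP3 (ABCG2) plus far-red-tagged CCRF-Adr (ABCB1) cells / Compound dosing: one concentration, 6.6 µM final / Also added: JC-1 fluorescent substrate / Evaluation: efflux inhibition in percent versus controls / Detection: flow cytometry, 530 nm JC-1 signal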
ABCB1 block: inhibitors of human ABCB1 transporter, ABCG2 counter-screen. P08183. CCRF-Adr cells, JC-1 efflux, flow cytometry. AID 1326. inhibition, % at 6.6 µM. 190,000 compounds, 0.067% hits; in the data active = inhibition above about 40%;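 note: 0% = vehicle and 100% = reference inhibitor; higher value means more JC-1 retained so stronger ABCB1 efflux block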
* = called active by the depositor. Hits are enriched below; roughly 1.6% of the tested compounds scored in any of these assays.

Results for O=C(CN1C(=O)/C(=C2\SC(=S)N(C3CCS(=O)(=O)C3)C2=O)c2ccccc21)Nc1ccc(F)cc1 (stereo not drawn) ?
PHOSPHO1 block: 17.7; HSV replic up: inactive; NCF1 inh: 26.1

What do the screens show for `CCOC(=O)c1c(S(=O)(=O)NCC2CCN(Cc3cccc(F)c3)CC2)c(C)n(C)c1C`?
PHOSPHO1 block: 64.9*

Results for Cc1ccc2c(c1)N(C(C)C(=O)NCc1ccc3c(c1)OCO3)C(=O)CO2 (stereo not drawn) ?
PHOSPHO1 block: 6.5; HSV replic up: inactive; NCF1 inh: 1.8

Results for CC(=O)Nc1ccc(C(=O)CSc2nc3ccccc3n2CC(=O)N2CCCC2)cc1 ?
PHOSPHO1 block: 71.3*; PKD1 inh: 6.7; HSV replic up: inactive; NCF1 inh: -7.2; ABCG2 block: -1.4; ABCB1 block: -0.4

What do the screens show for `C=CCNc1nc2c3ccccc3n(C(C)=O)c2s1`?
PHOSPHO1 block: 69.9*; PKD1 inh: 2.5; HSV replic up: inactive; NCF1 inh: -8.8; ABCG2 block: 3.3; ABCB1 block: 0.6

How did C(=N\Nc1nc(Nc2ccccc2)nc(N2CCCCC2)n1)/c1ccco1 do in these assays?
PHOSPHO1 block: 24.8; PKD1 inh: -5.3; HSV replic up: inactive; NCF1 inh: 134.8*; ABCG2 block: 2.2; ABCB1 block: 0.7

How did Cc1ccc(C)c(-n2c(-c3csc(C)c3)n[nH]c2=S)c1 do in these assays?
PHOSPHO1 block: 96.9*; PKD1 inh: -6.2; HSV replic up: inactive; NCF1 inh: -1.4; ABCG2 block: -1.0; ABCB1 block: 0.0

Results for Cc1cc(C)cc(-n2c(SCC(=O)Nc3cccc(S(=O)(=O)NC4=NCCCCC4)c3)nc3ccccc3c2=O)c1 ?
PHOSPHO1 block: 0.8; PKD1 inh: 13.1; HSV replic up: inactive; NCF1 inh: -5.0; ABCG2 block: 13.2; ABCB1 block: 4.6

Results for COc1cc(C(=S)N2CCC(C)CC2)ccc1O ?
PHOSPHO1 block: 66.0*; PKD1 inh: -3.8; HSV replic up: inactive; NCF1 inh: 3.8; ABCG2 block: 0.5; ABCB1 block: 0.1

Results for Cc1cc(N)n2nc(C)c(-c3ccc(Cl)cc3)c2n1 ?
PHOSPHO1 block: 16.8; PKD1 inh: -1.1; HSV replic up: inactive; NCF1 inh: -11.1; ABCG2 block: 4.1; ABCB1 block: 0.8

How did CCOc1cc2[nH]c(=S)n(CCOC)c(=O)c2cc1OCC do in these assays?
PHOSPHO1 block: 17.4; PKD1 inh: -4.0; HSV replic up: inactive; NCF1 inh: 2.9; ABCG2 block: -8.2; ABCB1 block: -5.4

Results for COc1cccc(CN2C[C@]34C=C[C@@H](C[C@@H]3S2(=O)=O)O4)c1 ?
PHOSPHO1 block: -5.1; HSV replic up: inactive; NCF1 inh: 2.6

What do the screens show for `COCCn1c(=S)[nH]c2ccc(N(C)C)cc2c1=O`?
PHOSPHO1 block: 98.0*; PKD1 inh: -1.3; HSV replic up: inactive; NCF1 inh: -13.3; ABCG2 block: 1.4; ABCB1 block: 0.1

What do the screens show for `C=CCSc1nc(C)cc(C(=O)OCC)c1C#N`?
PHOSPHO1 block: 25.4; HSV replic up: inactive; NCF1 inh: -2.6

What do the screens show for `CCN(CC)c1ccc(C=C2C(=O)OC3(CCCCC3)OC2=O)cc1`?
PHOSPHO1 block: 30.3; PKD1 inh: -0.9; HSV replic up: inactive; NCF1 inh: -74.8; ABCG2 block: 1.9; ABCB1 block: 0.5

What do the screens show for `O=C(Nc1nnc(COc2ccc(Br)cc2)s1)c1ccco1`?
PHOSPHO1 block: 37.0; HSV replic up: inactive; NCF1 inh: -17.8

What do the screens show for `COc1cc2c(cc1OC)C(c1cccs1)N(C(=O)c1ccc(S(=O)(=O)N(C)C)cc1)CC2` (stereo not drawn)?
PHOSPHO1 block: 25.1; HSV replic up: inactive; NCF1 inh: -7.8

What do the screens show for `CSc1nccc(Nc2ccccc2)c1C#N`?
PHOSPHO1 block: -0.2; PKD1 inh: -10.9; HSV replic up: inactive; NCF1 inh: -1.6; ABCG2 block: 4.0; ABCB1 block: 0.6

Results for COc1cc(/C=N/NC(=O)c2ccc(CN3c4cccc5cccc(c45)S3(=O)=O)cc2)cc(OC)c1O ?
PHOSPHO1 block: 30.5; PKD1 inh: -8.8; HSV replic up: inactive; NCF1 inh: 36.3*; ABCG2 block: 0.5; ABCB1 block: -0.5

What do the screens show for `O=C(CSc1nc2ccccc2n1CCc1ccccc1)NC1CC1`?
PHOSPHO1 block: -7.1; PKD1 inh: -1.9; HSV replic up: inactive; NCF1 inh: -33.8; ABCG2 block: 4.2; ABCB1 block: 0.2

Results for O=C(Nc1ccccc1C(=O)O)c1ccc(NC(=O)c2ccc(Br)o2)cc1 ?
PHOSPHO1 block: -4.9; PKD1 inh: -2.9; HSV replic up: inactive; NCF1 inh: 90.4*; ABCG2 block: -10.8; ABCB1 block: -1.5

What do the screens show for `CCN(CC)C(=O)Cn1c(=O)n(-c2ccc(CC(=O)NCc3ccccc3)cc2)c(=O)c2sccc21`?
PHOSPHO1 block: -2.7; PKD1 inh: -3.9; HSV replic up: inactive; NCF1 inh: -8.7; ABCG2 block: 12.1; ABCB1 block: 1.5

What do the screens show for `Cc1cccc(OCc2nnc(SCC(=O)c3cccs3)n2C)c1C`?
PHOSPHO1 block: 75.5*; PKD1 inh: -1.5; HSV replic up: inactive; NCF1 inh: -8.2; ABCG2 block: 3.0; ABCB1 block: 0.8

Results for COc1ccc(N2CCN(C(=O)c3sc4ncn(CC(=O)N5CCCCC5C)c(=O)c4c3C)CC2)cc1 (stereo not drawn) ?
PHOSPHO1 block: 26.1

Results for Cc1ccc(-c2cnc3ccccc3n2)cc1C ?
PHOSPHO1 block: 14.0

What do the screens show for `COc1ccc(C)cc1S(=O)(=O)N1CCN(C(=O)c2ncoc2-c2cccc(F)c2)CC1`?
PHOSPHO1 block: 31.9

Results for COc1cccc(-c2noc(CCCC(=O)N3CCOCC3)n2)c1 ?
PHOSPHO1 block: -1.3; PKD1 inh: -7.5; HSV replic up: inactive; NCF1 inh: -13.2; ABCG2 block: 0.7; ABCB1 block: 0.1

How did CC(=O)Nc1c2c(nn1-c1ccc(C)cc1C)CSC2 do in these assays?
PHOSPHO1 block: -2.2; PKD1 inh: -11.5; HSV replic up: inactive; NCF1 inh: -7.9; ABCG2 block: 1.0; ABCB1 block: 0.0

How did COc1ccc(OCC(=O)Nc2ccc3c(c2)nc(CCN2CCN(C)CC2)n3C)cc1 do in these assays?
PHOSPHO1 block: 70.1*

What do the screens show for `CC(C)(C)c1ccc(OCC(O)CSc2ncn[nH]2)cc1` (stereo not drawn)?
PHOSPHO1 block: 79.7*; PKD1 inh: -5.0; HSV replic up: inactive; NCF1 inh: -0.1; ABCG2 block: 0.6; ABCB1 block: 0.0

Results for CC1=NN2C(=N)/C(=C\c3ccc(SCc4ccccc4)o3)C(=O)N=C2S1 ?
PHOSPHO1 block: 94.1*; PKD1 inh: -3.3; HSV replic up: inactive; NCF1 inh: -86.0; ABCG2 block: 1.1; ABCB1 block: 0.0

Results for Cc1cccc(NC(c2ccc(O)cc2)c2ccc3ccc(C)nc3c2O)n1 (stereo not drawn) ?
PHOSPHO1 block: 63.0*; PKD1 inh: -4.1; HSV replic up: inactive; NCF1 inh: -0.1; ABCG2 block: -7.7; ABCB1 block: -1.4
